# Calls of active or inactive are those of the source. The rule behind the calls is not given here.
# How the values were obtained:
# A498 = assay: Growth inhibition of human A498 cells; assay type: functional
# HOP-62 = assay: Growth inhibition of human HOP62 cells; assay type: functional
# NCI-H522 = assay: Growth inhibition of human NCI-H522 cells; assay type: functional
# PC-3 = assay: Growth inhibition of human PC3 cells; assay type: functional
# COLO 205 = assay: Growth inhibition of human COLO205 cells; assay type: functional
# SF-295 = assay: Growth inhibition of human SF295 cells; assay type: functional
# T47D [1] = assay: Growth inhibition of human T47D cells; assay type: functional
# DU-145 = assay: Growth inhibition of human DU145 cells; assay type: functional
# T47D [2] = assay: Inhibition of 1,10-phenanthroline-induced VEGF protein secretion in human T47D cells at 10 uM after 16 hrs by ELISA; assay type: functional, cell-based
# Summary of the method: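 T47D cells stimulated with 1,10-phenanthroline, compound at 10 μM; secreted VEGF in conditioned media by ELISA, normalized to cell-lysate protein.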
# M14 = assay: Growth inhibition of human M14 cells; assay type: functional
# SN12C = assay: Growth inhibition of human SN12C cells; assay type: functional
# ACHN = assay: Growth inhibition of human ACHN cells; assay type: functional
# KM12 = assay: Growth inhibition of human KM12 cells; assay type: functional
# NCI-H226 = assay: Growth inhibition of human NCI-H226 cells; assay type: functional
# Hs-578T = assay: Growth inhibition of human HS578T cells; assay type: functional
# SR = assay: Growth inhibition of human SR cells; assay type: functional
# MDA-MB-231 = assay: Growth inhibition of human MDA-MB-231 cells; assay type: functional
# [3] = biological target: Hypoxia inducible factors; HIF-1-alpha, HIF-2-alpha (Homo sapiens, UniProt Q16665+Q99814); assay: Inhibition of HIF1 activation in human T47D cells by TK-luciferase assay; assay type: cell-based
# Summary of the method: (§1)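 HIF-1 reporter (pHRE-TK-Luc) assays in transfected PC-3 or T47D cells; HIF-1 induced by hypoxia or by the hypoxia mimetic 1,10-phenanthroline (10 μM); compounds at half-log concentrations; luciferase activity measured; IC50 from experiments in triplicate.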
# BT-549 = assay: Growth inhibition of human BT549 cells; assay type: functional
# UO-31 = assay: Growth inhibition of human UO31 cells; assay type: functional
# 786-0 = assay: Growth inhibition of human 786-0 cells; assay type: functional
# Malme-3M = assay: Growth inhibition of human MALME-3M cells; assay type: functional
# UACC-257 = assay: Growth inhibition of human UACC257 cells; assay type: functional
# HCC 2998 = assay: Growth inhibition of human HCC2998 cells; assay type: functional
# SK-OV-3 = assay: Growth inhibition of human SK-OV3 cells; assay type: functional
# SK-MEL-5 = assay: Growth inhibition of human SK-MEL5 cells; assay type: functional
# SNB-75 = assay: Growth inhibition of human SNB75 cells; assay type: functional
# HT-29 = assay: Growth inhibition of human HT29 cells; assay type: functional
# HCT-15 = assay: Growth inhibition of human HCT15 cells; assay type: functional
# CAKI-1 = assay: Growth inhibition of human CAKI1 cells; assay type: functional
# SNB-19 = assay: Growth inhibition of human SNB19 cells; assay type: functional
# K562 = assay: Growth inhibition of human K562 cells; assay type: functional
# MCF7 = assay: Growth inhibition of human MCF7 cells; assay type: functional
# HCT-116 = assay: Growth inhibition of human HCT116 cells; assay type: functional
# SK-MEL-28 = assay: Growth inhibition of human SK-MEL28 cells; assay type: functional
# [4] = Inhibition of 1,10-phenanthroline-induced HIF1 activation in T47D cells by TK-luciferase assay; assay type: cell-based; conditions: Homo sapiens; summary of the method: as §1
# RXF 393 = assay: Growth inhibition of human RXF393 cells; assay type: functional
# NCI-H322M = assay: Growth inhibition of human NCI-H322M cells; assay type: functional
# SK-MEL-2 = assay: Growth inhibition of human SK-MEL2 cells; assay type: functional
# EKVX = assay: Growth inhibition of human EKVX cells; assay type: functional
# [5] = Inhibition of HIF1 activation in PC3 cells by TK-luciferase assay; assay type: cell-based; conditions: Homo sapiens, PC-3; summary of the method: as §1
# [6] = read-out: Log LC50 (the source's name) (converted)
smiles,measurement,setting,value
CCCc1cc(=O)c2c(OC)c3c(OC)cc(OC)cc3cc2o1,GI50,A498,3.47 µM
same,LC50,A498,> 100 µM
same,TGI,A498; read-out: Log TGI (converted),> 100 µM
same,GI50,HOP-62,57.5 µM
same,CC50,HOP-62; [6],> 100 µM
same,TGI,HOP-62; read-out: Log TGI (converted),> 100 µM
same,GI50,NCI-H522,32.4 µM
same,CC50,NCI-H522; [6],> 100 µM
same,TGI,NCI-H522; read-out: Log TGI (converted),> 100 µM
same,GI50,PC-3,51.3 µM
same,LC50,PC-3,> 100 µM
same,TGI,PC-3; read-out: Log TGI (converted),> 100 µM
same,GI50,COLO 205,> 100 µM
same,CC50,COLO 205; [6],> 100 µM
same,TGI,COLO 205; read-out: Log TGI (converted),> 100 µM
same,GI50,SF-295,53.7 µM
same,LC50,SF-295,> 100 µM
same,TGI,SF-295; read-out: Log TGI (converted),> 100 µM
same,GI50,T47D [1],16.6 µM
same,LC50,T47D [1],> 100 µM
same,TGI,T47D [1]; read-out: Log TGI (converted),> 100 µM
same,GI50,DU-145,81.3 µM
same,CC50,DU-145; [6],> 100 µM
same,TGI,DU-145; read-out: Log TGI (converted),> 100 µM
same,Activity,T47D [2],inactive
same,GI50,M14,67.6 µM
same,LC50 (50% lethal concentration),M14,34.7 µM
same,TGI,M14; read-out: Log TGI (converted),> 100 µM
same,GI50,SN12C,> 100 µM
same,LC50,SN12C,> 100 µM
same,TGI,SN12C; read-out: Log TGI (converted),> 100 µM
same,GI50,ACHN,> 100 µM
same,CC50,ACHN; [6],> 100 µM
same,TGI,ACHN; read-out: Log TGI (converted),> 100 µM
same,GI50,KM12,87.1 µM
same,CC50,KM12; [6],> 100 µM
same,TGI,KM12; read-out: Log TGI (converted),> 100 µM
same,GI50,NCI-H226,> 100 µM
same,CC50,NCI-H226; [6],> 100 µM
same,TGI,NCI-H226; read-out: Log TGI (converted),> 100 µM
same,GI50,Hs-578T,33.1 µM
same,LC50,Hs-578T,> 100 µM
same,TGI,Hs-578T; read-out: Log TGI (converted),> 100 µM
same,GI50,SR,39.8 µM
same,CC50,SR; [6],> 100 µM
same,TGI,SR; read-out: Log TGI (converted),> 100 µM
same,GI50,MDA-MB-231,25.7 µM
same,LC50,MDA-MB-231,> 100 µM
same,TGI,MDA-MB-231; read-out: Log TGI (converted),> 100 µM
same,IC50,[3],3.9 µM
same,GI50,BT-549,66.1 µM
same,LC50,BT-549,> 100 µM
same,TGI,BT-549; read-out: Log TGI (converted),> 100 µM
same,GI50,UO-31,42.7 µM
same,LC50,UO-31,> 100 µM
same,TGI,UO-31; read-out: Log TGI (converted),> 100 µM
same,GI50,786-0,91.2 µM
same,LC50,786-0,> 100 µM
same,TGI,786-0; read-out: Log TGI (converted),> 100 µM
same,GI50,Malme-3M,83.2 µM
same,CC50,Malme-3M; [6],> 100 µM
same,TGI,Malme-3M; read-out: Log TGI (converted),> 100 µM
same,GI50,UACC-257,> 100 µM
same,LC50,UACC-257,> 100 µM
same,TGI,UACC-257; read-out: Log TGI (converted),> 100 µM
same,GI50,HCC 2998,> 100 µM
same,CC50,HCC 2998; [6],> 100 µM
same,TGI,HCC 2998; read-out: Log TGI (converted),> 100 µM
same,GI50,SK-OV-3,> 100 µM
same,LC50,SK-OV-3,> 100 µM
same,TGI,SK-OV-3; read-out: Log TGI (converted),> 100 µM
same,GI50,SK-MEL-5,45.7 µM
same,LC50,SK-MEL-5,> 100 µM
same,TGI,SK-MEL-5; read-out: Log TGI (converted),> 100 µM
same,GI50,SNB-75,74.1 µM
same,LC50,SNB-75,> 100 µM
same,TGI,SNB-75; read-out: Log TGI (converted),> 100 µM
same,GI50,HT-29,26.3 µM
same,CC50,HT-29; [6],> 100 µM
same,TGI,HT-29; read-out: Log TGI (converted),> 100 µM
same,GI50,HCT-15,35.5 µM
same,CC50,HCT-15; [6],> 100 µM
same,TGI,HCT-15; read-out: Log TGI (converted),> 100 µM
same,GI50,CAKI-1,> 100 µM
same,LC50,CAKI-1,> 100 µM
same,TGI,CAKI-1; read-out: Log TGI (converted),> 100 µM
same,GI50,SNB-19,> 100 µM
same,LC50,SNB-19,> 100 µM
same,TGI,SNB-19; read-out: Log TGI (converted),> 100 µM
same,GI50,K562,39.8 µM
same,CC50,K562; [6],> 100 µM
same,TGI,K562; read-out: Log TGI (converted),> 100 µM
same,GI50,MCF7,93.3 µM
same,LC50,MCF7,> 100 µM
same,TGI,MCF7; read-out: Log TGI (converted),> 100 µM
same,GI50,HCT-116,42.7 µM
same,CC50,HCT-116; [6],34.7 µM
same,TGI,HCT-116; read-out: Log TGI (converted),> 100 µM
same,GI50,SK-MEL-28,> 100 µM
same,CC50,SK-MEL-28; [6],> 100 µM
same,TGI,SK-MEL-28; read-out: Log TGI (converted),> 100 µM
same,IC50,[4],2 µM
same,GI50,RXF 393,> 100 µM
same,LC50,RXF 393,> 100 µM
same,TGI,RXF 393; read-out: Log TGI (converted),> 100 µM
same,GI50,NCI-H322M,> 100 µM
same,CC50,NCI-H322M; [6],> 100 µM
same,TGI,NCI-H322M; read-out: Log TGI (converted),> 100 µM
same,GI50,SK-MEL-2,> 100 µM
same,LC50,SK-MEL-2,> 100 µM
same,TGI,SK-MEL-2; read-out: Log TGI (converted),> 100 µM
same,GI50,EKVX,100 µM
same,CC50,EKVX; [6],> 100 µM
same,TGI,EKVX; read-out: Log TGI (converted),> 100 µM
same,IC50,[5],> 10 µM
